Data as given in ChEMBL document CHEMBL2417490, “Synthesis and biological evaluation of pyrazolo[4,3-d]pyrimidine analogues” (Eur J Med Chem, 2013).
Values after ≈ are worked out from the molar mass of the structure shown.

Legend:
[1] = target: Xanthine dehydrogenase/oxidase (Homo sapiens, UniProt P47989); experiment: Inhibition of xanthine oxidase (unknown origin) using xanthine as substrate assessed as uric acid formation preincubated for 5 mins followed by substrate addition measured every minute up to 8 mins by spectrophotometric analysis
Sequence of Xanthine dehydrogenase/oxidase (P47989 whole entry): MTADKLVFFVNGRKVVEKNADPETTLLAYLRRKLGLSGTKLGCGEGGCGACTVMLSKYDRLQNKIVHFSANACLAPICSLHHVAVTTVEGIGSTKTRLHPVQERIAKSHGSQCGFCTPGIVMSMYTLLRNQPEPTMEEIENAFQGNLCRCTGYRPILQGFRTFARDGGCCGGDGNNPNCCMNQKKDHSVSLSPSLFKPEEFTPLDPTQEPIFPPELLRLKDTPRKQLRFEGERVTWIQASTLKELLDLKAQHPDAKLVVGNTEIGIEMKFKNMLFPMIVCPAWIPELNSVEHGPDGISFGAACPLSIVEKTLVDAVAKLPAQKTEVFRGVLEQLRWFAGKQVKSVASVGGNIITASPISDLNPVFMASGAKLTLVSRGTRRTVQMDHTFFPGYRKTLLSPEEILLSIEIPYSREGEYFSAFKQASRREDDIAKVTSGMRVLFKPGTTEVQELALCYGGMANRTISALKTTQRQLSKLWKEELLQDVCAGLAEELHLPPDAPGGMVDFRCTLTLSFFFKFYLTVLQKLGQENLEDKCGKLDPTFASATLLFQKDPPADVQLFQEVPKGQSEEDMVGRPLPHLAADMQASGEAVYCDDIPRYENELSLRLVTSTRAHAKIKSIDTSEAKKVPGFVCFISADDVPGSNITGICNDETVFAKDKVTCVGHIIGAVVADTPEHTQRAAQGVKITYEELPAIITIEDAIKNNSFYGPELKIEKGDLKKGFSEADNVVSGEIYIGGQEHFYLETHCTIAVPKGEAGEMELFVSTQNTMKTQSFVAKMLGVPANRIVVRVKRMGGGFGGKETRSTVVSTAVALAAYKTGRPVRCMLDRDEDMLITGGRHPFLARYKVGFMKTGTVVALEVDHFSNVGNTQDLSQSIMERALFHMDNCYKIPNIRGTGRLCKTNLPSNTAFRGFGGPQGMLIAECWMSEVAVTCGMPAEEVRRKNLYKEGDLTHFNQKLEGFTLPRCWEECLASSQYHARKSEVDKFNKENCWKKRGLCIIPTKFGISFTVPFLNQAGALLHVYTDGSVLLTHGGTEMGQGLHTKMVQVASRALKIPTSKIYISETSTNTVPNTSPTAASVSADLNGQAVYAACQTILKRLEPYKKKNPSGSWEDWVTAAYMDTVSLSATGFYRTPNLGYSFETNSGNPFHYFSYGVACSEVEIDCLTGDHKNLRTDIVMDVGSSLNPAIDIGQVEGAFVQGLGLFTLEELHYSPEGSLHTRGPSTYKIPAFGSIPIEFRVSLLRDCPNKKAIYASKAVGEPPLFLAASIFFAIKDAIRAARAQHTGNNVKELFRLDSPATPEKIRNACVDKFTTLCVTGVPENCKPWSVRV

[2] = Cytotoxicity against human 7402 cells assessed as inhibition of cell replication after 72 hrs by MTT assay; format: functional, cell-based
In short: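 7402 hepatoma cells, harvested in log phase with 0.05% trypsin/1 mM EDTA and grown at 37 °C in 5% CO₂, were seeded at 1 × 10⁵ cells/mL, grown overnight and then exposed to a concentration series (final DMSO <0.1%). MTT was added for 4 h and absorbance read at 570 nm. IC₅₀ came from probit analysis.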

[3] = Cytotoxicity against human 7221 cells assessed as inhibition of cell replication after 72 hrs by MTT assay; format: functional, cell-based
In short: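 7221 hepatoma cells, harvested in log phase with 0.05% trypsin/1 mM EDTA and grown at 37 °C in 5% CO₂, were plated, grown overnight and then exposed to a concentration series (final DMSO <0.1%). MTT was added for 4 h and absorbance read at 570 nm. IC₅₀ came from probit analysis.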

SMILES | IC50 ([1]; read-out: IC50 (converted)) [µM] | IC50 [1] | IC50 [2] [µg/mL] | IC50 [3] [µg/mL]
CCOC(=O)Cn1ncc2c(Nc3ccc(NS(=O)(=O)c4ccc([N+](=O)[O-])cc4)cc3)ncnc21 | > 201 |  | > 64 | > 64
CCOC(=O)Cn1ncc2c(Nc3ccc(NS(=O)(=O)c4ccccc4)cc3)ncnc21 | 172 |  | > 100 | > 100
O=C(O)Cn1ncc2c(Nc3ccc(NS(=O)(=O)c4ccc(Br)cc4)cc3)ncnc21 | > 199 |  | > 64 | > 64
CCOC(=O)Cn1ncc2c(Nc3ccc(NC(=O)CCl)cc3)ncnc21 |  |  | 7.27 (≈ 18.7 µM) | 3.51 (≈ 9.03 µM)
CCOC(=O)Cn1ncc2c(Nc3ccc(N)cc3)ncnc21 |  |  | > 64 | > 64
CCOC(=O)Cn1ncc2c(Cl)ncnc21 |  | Not Active | > 100 | > 100
CC(=O)Nc1ccc(Nc2ncnc3c2cnn3CC(=O)O)cc1 | 103 |  | > 64 | > 64
O=C(O)Cn1ncc2c(Nc3ccc(NC(=O)c4ccccc4)cc3)ncnc21 | 104 |  | > 100 | > 100
C=CCNC1=C2C[C@@H](C)C[C@H](OC)[C@H](O)[C@@H](C)/C=C(\C)[C@H](OC(N)=O)[C@@H](OC)/C=C\C=C(/C)C(=O)NC(=CC1=O)C2=O (stereo in doubt) [TANESPIMYCIN] |  |  | 7.27 (≈ 12.4 µM) | 5.77 (≈ 9.85 µM)
CCOC(=O)Cn1ncc2c(Nc3ccc(NS(=O)(=O)c4ccc(Br)cc4)cc3)ncnc21 |  | Not Active | > 64 | > 64

Second part, led by results:

IC50 ([1]; read-out: IC50 (converted)) [µM] | IC50 [1] | SMILES | IC50 [2] [µg/mL] | IC50 [3] [µg/mL]
102 |  | O=C(O)Cn1ncc2c(Nc3ccc(NC(=O)CCl)cc3)ncnc21 | > 100 | > 100
190 |  | O=C(O)Cn1ncc2c(Nc3ccc(NS(=O)(=O)c4ccc([N+](=O)[O-])cc4)cc3)ncnc21 | > 100 | > 100
144 |  | O=C(O)Cn1ncc2c(Nc3ccc(NS(=O)(=O)c4ccccc4)cc3)ncnc21 | > 100 | > 100
81.9 |  | CCOC(=O)Cn1ncc2c(Nc3ccc(NC(=O)c4ccccc4)cc3)ncnc21 | > 100 | > 100
109 |  | CCOC(=O)Cn1ncc2c(Nc3ccc(NC(C)=O)cc3)ncnc21 | > 64 | > 64
